Shown are actives, neighbours in structure and some others; about 2.3% of the full set was active somewhere.
MCL1 BIM primary = inhibitors of human MCL1 binding to BIM-BH3 peptide; Q07820; GST-MCL1 / FITC-Bim-BH3 fluorescence polarization; inhibition, % at 10.9 µM; actives 0.68% (n = 320,000);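 active = inhibition above the mean inhibition of all tested compounds plus 3 SD, set per campaign, cut at about 40% in these data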;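 also: higher means more loss of mP so more displacement of Bim peptide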
T cell modulator = T cell immune modulators affecting CD8 T cell-vesicle binding. 2C CD8+ T cell-vesicle binding, flow cytometry; active compounds read low. response (vesicle binding), % at 7 µM. actives 0.068% (n = 330,000). AID 2052;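 active = response, share of CD8 T cells binding vesicles, and their 90th percentile fluorescence all below set limits, cut at about 80% in these data, passing the limit was not always enough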;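 also: values below 100% mean blocked vesicle binding to the CD8+ T cells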
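Benchmarks: naked versus QL9-loaded vesicles / Assay system: purified 2C TCR transgenic mouse naive CD8+ T cells / Technique: high-throughput flow cytometry with anti-B7-1 and anti-CD8 staining / Timing: Cell–vesicle co-incubation 1.5 h at 37 °C, staining 20 min on ice / Read-out: percent CD8+ FL2 mean versus row control / Probe or stimulus: QL9-loaded Drosophila micro-vesicles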
Mcl1 Noxa PPI = Mcl-1/Noxa interaction inhibition; Q07820; TR-FRET Mcl-1/Noxa peptide binding, 2 h; inhibition, % at 21.7 µM; actives 1.5% (n = 220,000); AID 1022;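 active = compounds that cut the protein-peptide binding signal by more than 50% relative to plate controls in a single-dose test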;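 also: His-tagged Mcl-1 with rhodamine Noxa BH3 peptide and terbium anti-His antibody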
Bim-Mcl-1 = human Bim-Mcl-1 interaction inhibition; inhibition, % at 10 µM; actives 0.1% (n = 190,000); Q07820; Bead-based flow cytometry, Bim peptide-Mcl-1 binding; in the data active = inhibition above about 40%
Pemphigus Ab inh = inhibitors of pemphigus antibody binding to human desmoglein-3 | actives 0.48% (n = 310,000) | AID 588358 | DSG3-coupled beads, scFv-anti-DSG3-GFP binding, flow cytometry; active compounds read low | binding (percent of control), % at 10 µM;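 active = binding more than 3 SD below its plate's average and above zero; inconclusive = below that plate limit but binding exactly zero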;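 also: hits lower antibody fragment binding to DSG3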
Target sequence (P32926 whole entry, looked up, the tested form may be a part): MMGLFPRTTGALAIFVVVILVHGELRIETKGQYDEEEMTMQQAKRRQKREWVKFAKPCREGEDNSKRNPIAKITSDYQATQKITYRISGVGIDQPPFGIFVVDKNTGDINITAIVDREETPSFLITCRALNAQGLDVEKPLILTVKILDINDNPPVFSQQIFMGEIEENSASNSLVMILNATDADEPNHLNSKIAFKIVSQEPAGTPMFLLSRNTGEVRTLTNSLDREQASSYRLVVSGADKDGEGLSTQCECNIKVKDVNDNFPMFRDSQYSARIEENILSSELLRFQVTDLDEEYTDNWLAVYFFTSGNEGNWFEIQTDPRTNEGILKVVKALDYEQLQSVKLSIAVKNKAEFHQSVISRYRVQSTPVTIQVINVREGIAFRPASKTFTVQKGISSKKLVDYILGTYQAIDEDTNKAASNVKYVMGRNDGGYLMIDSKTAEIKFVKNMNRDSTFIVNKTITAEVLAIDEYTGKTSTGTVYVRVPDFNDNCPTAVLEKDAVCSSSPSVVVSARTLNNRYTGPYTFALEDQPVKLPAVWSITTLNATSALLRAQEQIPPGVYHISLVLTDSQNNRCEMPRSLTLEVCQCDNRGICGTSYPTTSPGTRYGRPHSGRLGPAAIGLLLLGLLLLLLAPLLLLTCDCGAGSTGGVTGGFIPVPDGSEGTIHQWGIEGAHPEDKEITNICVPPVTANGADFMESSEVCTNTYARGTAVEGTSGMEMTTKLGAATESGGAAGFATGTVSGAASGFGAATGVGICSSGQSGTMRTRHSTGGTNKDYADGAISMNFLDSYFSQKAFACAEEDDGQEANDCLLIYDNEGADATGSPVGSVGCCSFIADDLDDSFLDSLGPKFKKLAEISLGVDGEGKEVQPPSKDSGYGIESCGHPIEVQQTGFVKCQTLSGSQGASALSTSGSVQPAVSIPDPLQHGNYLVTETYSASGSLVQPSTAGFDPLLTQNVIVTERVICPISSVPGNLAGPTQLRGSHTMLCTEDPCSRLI
Mcl1-Bid inh = Mcl-1/Bid interaction inhibition | AID 1021 | TR-FRET Mcl-1/Bid-Dy647 peptide binding, 1536-well | inhibition, % at 21.7 µM | Q07820 | actives 0.97% (n = 220,000);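 active = compounds that cut the binding signal by more than half at the single screening dose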;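 also: His-tagged Mcl-1 with europium anti-His antibody binding Bid BH3 peptide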
Of the large screens only hits and unclear results are named; the others gave an inactive call.

O=C(O)/C=C/c1ccc(O)c(O)c1	Mcl1 Noxa PPI 59.7
COc1ccc(/C=N/NC(=O)c2ccc(CN3C(=O)c4cccc5cccc3c45)cc2)cc1O	Mcl1 Noxa PPI 61
O=C(Nc1ccc(C2=NCCN2)cc1)c1ccc(C(=O)Nc2ccc(C3=NCCN3)cc2)c([N+](=O)[O-])c1	Mcl1 Noxa PPI 67 (no result: Bim-Mcl-1)
O=C(Cn1cnc2sc(-c3ccccc3)cc2c1=O)NCc1ccccc1	none
O=C1CC(c2ccc(O)cc2)Oc2cc(O)cc(O)c21 (centres undefined)	none
CCOC(=O)c1[nH]c2ccccc2c1CCCN1C(=O)c2ccccc2C1=O	none (no result: Pemphigus Ab inh)
CCOc1ccc(CN(C)C(=O)CNC(=O)C2CCCCC2)cc1	none (no result: Mcl1 Noxa PPI, Bim-Mcl-1, Mcl1-Bid inh)
Cc1ccc(NC(=O)c2sc3nc4c(c(-c5ccco5)c3c2N)CCC4)cc1	none
Nc1c(C(=O)Nc2ccc(F)cc2)sc2nc(-c3ccco3)ccc12	Mcl1 Noxa PPI 98.4, Mcl1-Bid inh 90.8
O=C1N/C(=N/NC(=O)c2cccc3ccccc23)S/C1=C\c1ccccc1OCc1ccccc1	Mcl1-Bid inh 57 (no result: MCL1 BIM primary, T cell modulator, Pemphigus Ab inh)
Cc1ccc(NC(=O)c2ccc(-n3cccn3)c([N+](=O)[O-])c2)cc1	none
Cc1ccc(-c2nc3cc(Cl)ccc3o2)cc1	none (no result: Pemphigus Ab inh)
CCOc1c(Br)cc(C(=O)Nc2cccc(S(=O)(=O)N3CCOCC3)c2)cc1OC	none (no result: MCL1 BIM primary, T cell modulator, Mcl1 Noxa PPI, Bim-Mcl-1, Mcl1-Bid inh)
COc1ccc(NC(=S)Nc2ccccc2)cn1	none
OC1(c2ccccc2)CC(c2ccccc2)c2ccccc2O1 (centres undefined)	Pemphigus Ab inh 49.1 (no result: MCL1 BIM primary, T cell modulator, Mcl1 Noxa PPI, Bim-Mcl-1, Mcl1-Bid inh)
Cc1ccc([N+](=O)[O-])cc1NC(=O)c1c(-c2ccccc2)noc1C	none (no result: Mcl1 Noxa PPI, Bim-Mcl-1, Mcl1-Bid inh)
CC(C)OCCCNC(=O)c1c(N)n(/N=C/c2cccs2)c2nc3ccccc3nc12	Mcl1-Bid inh 61
Cc1nc2nc(C)n(CCN3CCOCC3)c(=O)c2c(-c2cccc([N+](=O)[O-])c2)c1C(=O)CCCCCCCCCCN1CCC(c2ccccc2)(c2ccccc2)CC1	none (no result: MCL1 BIM primary, T cell modulator, Mcl1 Noxa PPI, Bim-Mcl-1, Mcl1-Bid inh)
Cc1n[nH]c(=S)c2nn(-c3ccccc3)c(C)c12	Mcl1-Bid inh 70 (no result: MCL1 BIM primary, T cell modulator, Pemphigus Ab inh)
CCc1ccc(N(C(C)=O)c2nc(CCl)cs2)cc1	Pemphigus Ab inh 86.8
COCCCNC(=O)c1c(N)n(/N=C/c2ccccn2)c2nc3ccccc3nc12	none (no result: MCL1 BIM primary, T cell modulator, Mcl1 Noxa PPI, Pemphigus Ab inh, Mcl1-Bid inh)
O=C(COC(=O)c1ccc2ccccc2c1)NCCCc1ccccc1	Mcl1-Bid inh 81
Cc1ccc(S(=O)(=O)Nc2ccccc2C=Nc2cccc(C)c2C)cc1	T cell modulator 0.0
O=C1C=CC(=O)c2c(O)c(CO)c(CO)c(O)c21	Pemphigus Ab inh 25.2 (no result: MCL1 BIM primary, T cell modulator, Mcl1 Noxa PPI, Bim-Mcl-1, Mcl1-Bid inh)
Cc1ccc(Cl)cc1Nc1nc(-c2sc(NC(=O)c3ccco3)nc2C)cs1	none (no result: T cell modulator)
Cc1cc(C)c(S(=O)(=O)/N=C2\C=C(Nc3ccc(C(=O)O)cc3)C(=O)c3ccccc32)c(C)c1	none (no result: Mcl1 Noxa PPI, Bim-Mcl-1, Mcl1-Bid inh)
O=C(NCc1nc(-c2ccccc2)no1)Nc1ccc(F)cc1	none
Cc1ccc(/C=c2/sc3n(c2=O)CCCN=3)o1	none
CC(C)=CCC/C(C)=C/CNC(=O)C[C@H]1C[C@H](C(=O)N2CCOCC2)[C@@]2(CCC3CCCC3)c3[nH]c4cc(CCC(=O)N(C)C)ccc4c3CCN2C1=O	none (no result: MCL1 BIM primary, T cell modulator, Mcl1 Noxa PPI, Bim-Mcl-1, Mcl1-Bid inh)
Cc1cc(N2C(=O)C=CC2=O)c([N+](=O)[O-])cc1C	Mcl1-Bid inh 57
COc1ccc(Sc2ccccc2CN(C)C)cc1OC	none
CCCSc1nc(C)nc2c1c(=O)n(C)c(=O)n2C	Mcl1-Bid inh 88 (no result: MCL1 BIM primary, T cell modulator, Pemphigus Ab inh)
OC(c1ccccc1)C(Nc1ccccn1)c1ccccc1 (centres undefined)	none (no result: MCL1 BIM primary, T cell modulator, Mcl1 Noxa PPI, Bim-Mcl-1, Mcl1-Bid inh)
Clc1ccc(-c2nsc(N3CCOCC3)n2)c(Cl)c1	none (no result: Mcl1 Noxa PPI, Bim-Mcl-1, Mcl1-Bid inh)
NS(=O)(=O)c1ccc(N/C=C\C(=O)c2ccc(F)cc2)cc1	none
CC1CC(C)CN(CCOc2ccccc2-c2ccccc2)C1 (centres undefined)	Mcl1-Bid inh 57.2
Cc1nn(-c2ccccc2C(=O)O)c(=O)c2ccccc12	Mcl1-Bid inh 88 (no result: Mcl1 Noxa PPI)
CCOC(=O)c1[nH]c2cc3c(cc2c1CCCN1C(=O)c2ccccc2C1=O)OCCO3	Pemphigus Ab inh -29
O=C(NCc1ccc(F)cc1)c1c2c(nc3ccccc13)CCC2	Mcl1 Noxa PPI 76.9
COc1ccc(-c2cn3c(C)c(C(=O)NC(C)C)sc3n2)cc1	Pemphigus Ab inh 47.4
c1ccc(-c2ccccc2OCCCN2CCCCCC2)cc1	none

Source: PubChem (several laboratories)
